Test results taken from ChEMBL document CHEMBL1137302 (J Med Chem, 2006).
pEC50, pKi: −log10 of the molar value. Active and inactive are the calls of the source. The rule behind the calls is not given here.

Assays:
D(4) dopamine receptor [1] = target: T1, D(4) dopamine receptor (Rattus norvegicus, UniProt P30729); assay: Agonist activity at rat D4 receptor in HEK293 cells coexpressing G-alpha-qo5 by FLIPR; assay type: functional, cell-based
T1 sequence (P30729 whole entry): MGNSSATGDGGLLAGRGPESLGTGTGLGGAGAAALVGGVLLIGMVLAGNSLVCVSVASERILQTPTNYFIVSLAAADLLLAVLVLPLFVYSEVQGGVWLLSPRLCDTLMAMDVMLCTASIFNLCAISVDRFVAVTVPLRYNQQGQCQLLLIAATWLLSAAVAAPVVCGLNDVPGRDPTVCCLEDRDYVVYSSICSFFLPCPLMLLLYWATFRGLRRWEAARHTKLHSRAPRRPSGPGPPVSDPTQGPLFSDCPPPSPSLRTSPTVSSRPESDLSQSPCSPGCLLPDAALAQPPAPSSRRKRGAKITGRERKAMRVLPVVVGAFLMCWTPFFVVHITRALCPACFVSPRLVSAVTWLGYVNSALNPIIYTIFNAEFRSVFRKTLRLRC

Mustela putorius furo [2] = species on record: Mustela putorius furo; assay: Induction of emesis in ferret; assay type: functional, organism-based
[3] = Bioavailability in Sprague-Dawley rat at 1 mg/kg, po; assay type: ADME, organism-based; conditions: in vivo
Procedure, shortened: (§1)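 Single 1 mg/kg dose given iv, sc or orally to Sprague-Dawley rats, dogs and monkeys; plasma concentrations followed over time (mean ± SEM, n = 3). Cmax, AUC, half-life, clearance and bioavailability calculated from the curves.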

[4] = target: D(3) dopamine receptor (Homo sapiens) (UniProt P35462); assay: Agonist activity at human D3 receptor in HEK293 cells coexpressing G-alpha-qo5 by FLIPR upto 10 uM; assay type: functional, cell-based
Sequence of D(3) dopamine receptor (Homo sapiens) (P35462 whole entry): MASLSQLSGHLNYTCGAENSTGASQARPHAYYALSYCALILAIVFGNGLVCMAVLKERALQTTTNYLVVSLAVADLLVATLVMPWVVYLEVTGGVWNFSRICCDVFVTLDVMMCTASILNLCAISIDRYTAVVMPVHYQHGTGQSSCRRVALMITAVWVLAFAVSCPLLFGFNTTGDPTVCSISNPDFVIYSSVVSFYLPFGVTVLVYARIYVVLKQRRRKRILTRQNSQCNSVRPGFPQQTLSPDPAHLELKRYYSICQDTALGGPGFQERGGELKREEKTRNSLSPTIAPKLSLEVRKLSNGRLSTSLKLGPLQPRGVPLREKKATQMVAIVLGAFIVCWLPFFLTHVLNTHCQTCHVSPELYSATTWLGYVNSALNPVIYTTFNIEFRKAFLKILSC

D(2) dopamine receptor [5] = target: T2, D(2) dopamine receptor (Homo sapiens, UniProt P14416); assay: Displacement of [125I]7-OH-PIPAT from human D2L receptor expressed in HEK293 cell membrane; assay type: cell membranes
T2 sequence (P14416 whole entry): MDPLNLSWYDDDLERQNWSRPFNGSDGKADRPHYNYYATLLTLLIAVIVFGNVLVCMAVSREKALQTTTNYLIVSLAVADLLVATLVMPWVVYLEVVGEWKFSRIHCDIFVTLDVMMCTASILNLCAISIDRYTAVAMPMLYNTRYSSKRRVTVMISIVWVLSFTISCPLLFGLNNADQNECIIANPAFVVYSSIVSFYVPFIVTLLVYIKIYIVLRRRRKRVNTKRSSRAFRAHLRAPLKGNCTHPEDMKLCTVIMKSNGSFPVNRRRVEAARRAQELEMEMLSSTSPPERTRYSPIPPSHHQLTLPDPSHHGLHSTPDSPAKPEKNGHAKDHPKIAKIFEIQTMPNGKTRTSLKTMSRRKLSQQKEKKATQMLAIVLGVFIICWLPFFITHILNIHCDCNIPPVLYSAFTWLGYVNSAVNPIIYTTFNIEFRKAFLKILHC

[6] = Oral bioavailability in dog; assay type: ADME, organism-based, Canis lupus familiaris; conditions: in vivo; procedure, shortened: as §1
[7] = Half life in Sprague-Dawley rat at 1 mg/kg, po; assay type: ADME, organism-based; design: dose 1 mg/kg, route oral; conditions: in vivo; procedure, shortened: as §1
Mustela putorius furo [8] = species on record: Mustela putorius furo; assay: Induction of nausea in ferret; assay type: functional, organism-based
Rattus norvegicus [9] = assay: Proerectile activity in rat measured as incidence of penile erection at 0.3 umol/kg, sc; assay type: functional
Procedure, shortened: (§2)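 Conscious male rats were given a single subcutaneous injection and observed for penile erections over the following 60 min. The read-out was the incidence of erections, expressed as % of animals ± SEM (n = 12–32 animals per group), with significance tested against controls. The value is the maximal incidence at the maximally effective dose.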

[10] = target: Phosphodiesterase 3 (Homo sapiens) (UniProt Q14432+Q13370); assay: Activity at PDE3 at 10 uM; assay type: protein assay
Procedure, shortened: (§3)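 Broad selectivity panel (over 70 receptors, ion channels and neuronal receptors, PDE1-6 included) run at a single 10 µM concentration.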

[11] = Oral bioavailability in monkey; assay type: ADME, organism-based, Macaca mulatta; conditions: rhesus monkey, in vivo; procedure, shortened: as §1
D(4) dopamine receptor [12] = target: T3, D(4) dopamine receptor (Homo sapiens, UniProt P21917); assay: Displacement of [3H]A369508 from human D4 receptor expressed in HEK293 cell membrane; assay type: cell membranes
T3 sequence (P21917 whole entry): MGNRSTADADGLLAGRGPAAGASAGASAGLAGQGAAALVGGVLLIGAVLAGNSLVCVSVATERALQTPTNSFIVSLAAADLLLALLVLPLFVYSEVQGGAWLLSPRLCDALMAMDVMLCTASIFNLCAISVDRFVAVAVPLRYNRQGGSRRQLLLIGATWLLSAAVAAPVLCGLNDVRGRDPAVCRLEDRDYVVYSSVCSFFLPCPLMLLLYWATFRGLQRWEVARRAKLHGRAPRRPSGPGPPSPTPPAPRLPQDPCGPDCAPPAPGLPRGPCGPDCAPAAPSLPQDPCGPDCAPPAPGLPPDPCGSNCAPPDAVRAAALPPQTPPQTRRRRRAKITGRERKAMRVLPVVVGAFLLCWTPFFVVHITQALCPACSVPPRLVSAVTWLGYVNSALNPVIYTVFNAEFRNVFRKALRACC

[13] = target: T4, D(4) dopamine receptor (Rattus norvegicus) (UniProt P30729); assay: Agonist activity at rat D4 receptor in HEK293 cells co-expressing Galphaqo5 by FLIPR relative to dopamine; assay type: functional, cell-based
T4 sequence (whole entry): T1 sequence (P30729 whole entry)

[14] = target: Phosphodiesterase 1 (Homo sapiens) (UniProt P54750+Q01064+Q14123); assay: Activity at PDE1 at 10 uM; assay type: protein assay; procedure, shortened: as §3
[15] = target: D(2) dopamine receptor (Rattus norvegicus) (UniProt P61169); assay: Agonist activity at rat D2 receptor in HEK293 cells coexpressing G-alpha-qo5 by FLIPR relative to dopamine upto 10 uM; assay type: functional, cell-based
Sequence of D(2) dopamine receptor (Rattus norvegicus) (P61169 whole entry): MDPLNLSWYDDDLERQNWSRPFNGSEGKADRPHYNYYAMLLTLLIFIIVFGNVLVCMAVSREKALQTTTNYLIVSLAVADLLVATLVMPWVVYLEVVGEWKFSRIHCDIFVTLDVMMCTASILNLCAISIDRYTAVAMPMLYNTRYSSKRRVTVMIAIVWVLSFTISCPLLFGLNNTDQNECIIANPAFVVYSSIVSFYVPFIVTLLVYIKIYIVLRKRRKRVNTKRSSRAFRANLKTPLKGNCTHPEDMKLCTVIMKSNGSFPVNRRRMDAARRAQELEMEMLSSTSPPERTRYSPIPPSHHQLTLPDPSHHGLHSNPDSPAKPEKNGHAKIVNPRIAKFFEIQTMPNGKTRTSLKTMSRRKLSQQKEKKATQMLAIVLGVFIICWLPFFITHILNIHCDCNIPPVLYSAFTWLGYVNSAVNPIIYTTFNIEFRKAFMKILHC
Procedure, shortened: (§4)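 Ca2+ flux by FLIPR in HEK cells cotransfected with the D2 receptor (human, ferret or rat) plus chimeric G protein Gqo5.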

D(4) dopamine receptor [16] = target: T3, D(4) dopamine receptor; assay: Agonist activity at human D4.4 receptor in HEK293 cells coexpressing G-alpha-qo5 by FLIPR; assay type: functional, cell-based
D(2) dopamine receptor [17] = target: T2, D(2) dopamine receptor; assay: Binding affinity to human D2S receptor
D(2) dopamine receptor [18] = target: T2, D(2) dopamine receptor; assay: Agonist activity at human D2 receptor in HEK293 cells coexpressing G-alpha-qo5 by FLIPR relative to dopamine upto 10 uM; assay type: functional, cell-based; procedure, shortened: as §4
[19] = Half life in Sprague-Dawley rat at 1 mg/kg, sc; assay type: ADME, organism-based; design: dose 1 mg/kg, route subcutaneous; conditions: in vivo; procedure, shortened: as §1
[20] = target: Phosphodiesterase 4 (Homo sapiens) (UniProt P27815+Q08499+Q07343+Q08493); assay: Activity at PDE4 at 10 uM; assay type: protein assay; procedure, shortened: as §3
[21] = target: cGMP-specific 3',5'-cyclic phosphodiesterase (Homo sapiens) (UniProt O76074); assay: Activity at PDE5 at 10 uM; procedure, shortened: as §3
[22] = target: Phosphodiesterase 6 (Homo sapiens) (UniProt Q13956+P18545+P35913+O43924+P16499+P51160); assay: Activity at PDE6 at 10 uM; assay type: protein assay; procedure, shortened: as §3
[23] = target: T5, D(4) dopamine receptor (Homo sapiens) (UniProt P21917); assay: Activity at human D4.4 receptor in HEK293 cells co-expressing Galphaqo5 by FLIPR; assay type: functional, cell-based; conditions: filed as agonist
T5 sequence (whole entry): T3 sequence (P21917 whole entry)

hERG = hERG (Homo sapiens, UniProt Q12809); assay: Blockade of current at hERG expressed in HEK293 cells at 3 ug/mL; assay type: cell-based; conditions: HEK293 cells that express hERG
Sequence of hERG (Q12809 whole entry): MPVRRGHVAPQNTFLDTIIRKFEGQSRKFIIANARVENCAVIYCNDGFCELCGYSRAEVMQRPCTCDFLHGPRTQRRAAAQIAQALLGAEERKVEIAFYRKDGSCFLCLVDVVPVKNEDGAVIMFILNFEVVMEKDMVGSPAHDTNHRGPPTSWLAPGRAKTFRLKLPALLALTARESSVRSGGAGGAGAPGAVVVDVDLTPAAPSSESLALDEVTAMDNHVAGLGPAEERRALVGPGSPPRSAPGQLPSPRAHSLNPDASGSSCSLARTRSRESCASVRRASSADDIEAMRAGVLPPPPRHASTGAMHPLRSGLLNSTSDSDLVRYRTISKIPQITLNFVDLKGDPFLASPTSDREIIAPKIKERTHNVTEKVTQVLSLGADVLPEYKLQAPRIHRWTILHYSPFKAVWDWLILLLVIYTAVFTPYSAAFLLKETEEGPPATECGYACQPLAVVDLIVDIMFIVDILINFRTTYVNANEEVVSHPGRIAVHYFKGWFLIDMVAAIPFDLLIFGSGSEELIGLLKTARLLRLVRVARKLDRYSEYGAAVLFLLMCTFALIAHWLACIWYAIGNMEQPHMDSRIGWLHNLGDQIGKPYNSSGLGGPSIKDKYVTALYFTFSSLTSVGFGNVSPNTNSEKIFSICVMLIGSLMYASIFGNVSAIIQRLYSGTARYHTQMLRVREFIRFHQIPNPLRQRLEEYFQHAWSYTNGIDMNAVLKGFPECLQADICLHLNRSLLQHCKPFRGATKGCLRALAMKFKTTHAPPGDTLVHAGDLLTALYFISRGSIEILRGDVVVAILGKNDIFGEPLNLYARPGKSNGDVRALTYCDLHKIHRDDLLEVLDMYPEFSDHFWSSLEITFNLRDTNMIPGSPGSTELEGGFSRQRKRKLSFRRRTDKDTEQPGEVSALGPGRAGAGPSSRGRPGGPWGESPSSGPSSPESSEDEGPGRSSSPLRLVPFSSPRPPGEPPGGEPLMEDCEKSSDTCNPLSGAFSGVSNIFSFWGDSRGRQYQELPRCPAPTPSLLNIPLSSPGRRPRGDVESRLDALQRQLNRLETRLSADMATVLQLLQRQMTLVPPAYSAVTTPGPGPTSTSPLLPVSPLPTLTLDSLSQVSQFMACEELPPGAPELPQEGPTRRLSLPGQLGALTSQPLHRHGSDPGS
Procedure, shortened: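 hERG stably expressed in HEK293 cells; whole-cell voltage clamp. Pipette: K aspartate/KCl/EGTA/MgATP, pH 7.3. Bath: NaCl-based HEPES, pH 7.4. Compound dissolved in DMSO (≤0.1%), one concentration per cell. Steps to -25 to +50 mV for 3 s, then -50 mV for 4 s, from -80 mV every 15 s; tail current measured against DMSO vehicle.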

[24] = Oral bioavailability in rat; assay type: ADME, organism-based; conditions: in vivo; procedure, shortened: as §1
[25] = Effect on canine cardiac Purkinje fiber repolarization measured as prolongation of action potential duration at 1.6 ug/mL; assay type: functional, Canis lupus familiaris
Procedure, shortened: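 Canine Purkinje fibres impaled with 3 M KCl microelectrodes after at least 30 min equilibration under stimulation. Bath: 131 mM NaCl, 18 mM NaHCO3, 4 mM KCl, 2 mM CaCl2. Baseline APD90 recorded at BCL 2 s, 800 and 400 ms. Each fibre then received two ascending concentrations, each with 25 min equilibration and re-recording at all three rates.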

[26] = Bioavailability in Sprague-Dawley rat at 1 mg/kg, sc; assay type: ADME, organism-based; conditions: in vivo; procedure, shortened: as §1
[27] = target: cGMP-dependent 3',5'-cyclic phosphodiesterase (Homo sapiens) (UniProt O00408); assay: Activity at PDE2 at 10 uM; procedure, shortened: as §3
Sequence of cGMP-dependent 3',5'-cyclic phosphodiesterase (Homo sapiens) (O00408 whole entry): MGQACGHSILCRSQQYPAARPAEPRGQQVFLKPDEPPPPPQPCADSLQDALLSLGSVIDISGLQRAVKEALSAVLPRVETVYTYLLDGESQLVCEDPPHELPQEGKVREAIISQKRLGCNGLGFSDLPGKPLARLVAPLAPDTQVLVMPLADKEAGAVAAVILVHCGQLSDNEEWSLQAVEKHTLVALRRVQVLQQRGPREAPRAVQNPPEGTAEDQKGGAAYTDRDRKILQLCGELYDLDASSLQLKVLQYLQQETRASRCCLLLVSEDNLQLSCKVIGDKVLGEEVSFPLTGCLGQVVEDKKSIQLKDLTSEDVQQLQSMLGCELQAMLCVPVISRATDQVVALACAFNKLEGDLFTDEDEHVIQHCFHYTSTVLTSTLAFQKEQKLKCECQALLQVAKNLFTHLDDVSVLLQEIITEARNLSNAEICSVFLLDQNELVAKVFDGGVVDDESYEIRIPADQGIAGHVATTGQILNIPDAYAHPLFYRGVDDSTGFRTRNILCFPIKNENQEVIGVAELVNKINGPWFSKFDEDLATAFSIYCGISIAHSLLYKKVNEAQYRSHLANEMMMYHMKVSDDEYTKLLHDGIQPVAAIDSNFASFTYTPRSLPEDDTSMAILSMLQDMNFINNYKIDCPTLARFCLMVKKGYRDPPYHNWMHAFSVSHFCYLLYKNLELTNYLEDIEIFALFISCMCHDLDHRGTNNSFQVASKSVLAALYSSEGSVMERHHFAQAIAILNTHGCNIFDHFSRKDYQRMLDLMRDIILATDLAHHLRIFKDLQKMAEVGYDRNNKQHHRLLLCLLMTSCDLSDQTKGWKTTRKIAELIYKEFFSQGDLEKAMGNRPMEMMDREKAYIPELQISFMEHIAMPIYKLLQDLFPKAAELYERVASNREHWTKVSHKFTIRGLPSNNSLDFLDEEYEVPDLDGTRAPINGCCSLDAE

Rattus norvegicus [28] = assay: Blockade of ABT-670-induced erctogenic activity in rat at 1 umol/kg, ip; assay type: functional, organism-based
Rattus norvegicus [29] = assay: Proerectile activity in rat measured as incidence of penile erection at 0.03 umol/kg, sc; assay type: functional
Procedure, shortened: (§5)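 Conscious male rats dosed subcutaneously. Penile erection incidence scored over 60 min after injection; values are % ± SEM, with significance tested against control.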

[30] = system: D(2) dopamine receptor (Mustela putorius furo); assay: Agonist activity at ferret D2 receptor in HEK293 cells coexpressing Galphaqo5 by FLIPR relative to dopamine upto 10 uM
Rattus norvegicus [31] = assay: Proerectile activity in rat measured as incidence of penile erection at 0.01 umol/kg, sc; assay type: functional; procedure, shortened: as §5
[32] = target: T5, D(4) dopamine receptor (Homo sapiens); assay: Agonist activity at human D4.4 receptor in HEK293 cells coexpressing G-alpha-qo5 by FLIPR with relative to dopamine upto 10 uM; assay type: functional, cell-based
Rattus norvegicus [33] = assay: Proerectile activity in rat measured as incidence of penile erection at 0.1 umol/kg, sc; assay type: functional; procedure, shortened: as §2
Rattus norvegicus [34] = assay: Blockade of ABT-670-induced erctogenic activity in rat at 10 umol/kg, ip; assay type: functional, organism-based

Cc1cccc(NC(=O)CN2CCC(c3cccc[n+]3[O-])CC2)c1
pEC50 (D(4) dopamine receptor [1]): 7.24 | Activity (Mustela putorius furo [2]): inactive | bioavailability [3]: 11% | Activity [4]: inactive | pKi (D(2) dopamine receptor [5]): < 5.00 | bioavailability [6]: 70% | half-life [7]: 18 min | Activity (Mustela putorius furo [8]): inactive | Activity (Rattus norvegicus [9]): 75% | Activity [10]: inactive | bioavailability [11]: 28% | pKi (D(4) dopamine receptor [12]): 6.53 | Efficacy [13]: 80% | Activity [14]: inactive | Activity [15]: inactive | pEC50 (D(4) dopamine receptor [16]): 7.49 | pKi (D(2) dopamine receptor [17]): < 5.00 | Activity (D(2) dopamine receptor [18]): inactive | half-life [19]: 30 min | Activity [20]: inactive | Activity [21]: inactive | Activity [22]: inactive | Activity [23]: Agonist | inhibition at 3 ug/mL (hERG): 44.8% | bioavailability [24]: 11% | Activity [25]: 12% | bioavailability [26]: 61% | Activity [27]: inactive

O=C(CCCN1CCC(O)(c2ccc(Cl)cc2)CC1)c1ccc(F)cc1
Activity (Rattus norvegicus [28]): Active

Cc1cc(F)ccc1NC(=O)CN1CCC(c2cccc[n+]2[O-])CC1
pEC50 (D(4) dopamine receptor [1]): 7.00 | Activity (Rattus norvegicus [29]): 67% | Activity (Mustela putorius furo [2]): inactive | bioavailability [3]: 7% | Activity [4]: inactive | pKi (D(2) dopamine receptor [5]): < 5.00 | Activity (Mustela putorius furo [8]): inactive | pKi (D(4) dopamine receptor [12]): 6.39 | Efficacy [13]: 76% | Activity [15]: inactive | pEC50 (D(4) dopamine receptor [16]): 7.22 | pKi (D(2) dopamine receptor [17]): < 5.00 | Activity (D(2) dopamine receptor [18]): inactive | Activity [23]: Agonist | Activity [30]: inactive

Cc1ccc([N+](=O)[O-])cc1NC(=O)CN1CCC(c2cccc[n+]2[O-])CC1
Activity (Rattus norvegicus [31]): 83% | pEC50 (D(4) dopamine receptor [16]): 6.87 | Activity [23]: Agonist

O=C(NCN1CCC(c2cccc[n+]2[O-])CC1)c1cccs1
Activity [32]: inactive

Cc1cccc(NC(=O)CN2CCC(c3ccccn3)CC2)c1
bioavailability [3]: 0% | pKi (D(4) dopamine receptor [12]): 8.10 | pEC50 (D(4) dopamine receptor [16]): 7.85 | half-life [19]: 42 min | Activity [23]: Agonist | Activity (Rattus norvegicus [33]): 75% | bioavailability [26]: 57%

O=c1[nH]c2ccccc2n1CCCN1CCC(n2c(=O)[nH]c3cc(Cl)ccc32)CC1
Activity (Rattus norvegicus [34]): inactive
